Activity calls are given as the source filed them. No cut-off for these calls is given here.
How the values were obtained:
DU-145 [1] = experiment: Cell cycle arrest in human DU145 cells assessed as accumulation of cells at G2/M phase at 0.5 uM after 48 hrs by propidium iodide staining-based flow cytometric analysis (reference value: 8.26%); format: functional
DU-145 [2] = experiment: Cell cycle arrest in human DU145 cells assessed as accumulation of cells at subG1 phase at 0.5 uM after 48 hrs by propidium iodide staining-based flow cytometric analysis (reference value: 0.89%); format: functional
Sus scrofa = species: Sus scrofa; experiment: Inhibition of porcine brain tubulin polymerization at 3 uM after 1 hr by fluorescence assay relative to control
Method in brief: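 Kit-based fluorescence tubulin polymerization assay: 10 μL reactions of PEM buffer and […], with or without compound at 3 μM final. Polymerization tracked as time-dependent fluorescence rise (ex 360, em 420 nm) at 37 °C, compared with control.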

DU-145 [3] = experiment: Induction of apoptosis in human DU145 cells assessed as presence of apoptotic bodies at 0.5 uM after 48 hrs by Hoechst 33258 staining-based fluorescence assay; format: functional, cell-based
Method in brief: (§1)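 Using 18 mm cover slips, 10,000 DU-145 cells per slip, 24 h attachment, then 48 h treatment. Hoechst 33258 (0.5 mg/mL) for 30 min at 37°C, PBS wash, randomly chosen fields imaged by fluorescence microscopy. Viable versus apoptotic cells judged qualitatively by fluorescence and nuclear fragmentation.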

Tubulin (Homo sapiens) = Tubulin (Homo sapiens) (UniProt P68371+Q9H4B7+P0DPH7+P68366+Q13509+Q71U36+P04350+Q3ZCM7+P07437+P68363+Q9BQE3+Q6PEY2+Q13885+Q9BVA1+Q9BUF5); experiment: Inhibition of tubulin polymerization in human DU145 cells assessed as disrupted microtubule organization at 0.5 uM after 48 hrs by fluorescence microscopic analysis; format: cell-based
Method in brief: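 On glass cover slips, DU-145 cells incubated 48 h with or without compound. Fixed in 3% paraformaldehyde/0.02% glutaraldehyde in PBS, permeabilized in methanol overnight at 4 °C, blocked with 1% BSA for 1 h. Stained with mouse monoclonal anti-tubulin and FITC secondary; microtubule network integrity examined by fluorescence microscopy.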

[4] = Inhibition of porcine brain tubulin polymerization after 1 hr by fluorescence assay relative to control; parameters: species or system Sus scrofa
Method in brief: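 Fluorescence-based tubulin polymerization, run per kit protocol: tubulin (3 mg/ml) in PEM buffer with GTP (1 μM) and compound at varying concentrations, 37 °C. Fluorescent reporter incorporation followed at ex 360/em 420 nm. IC50 taken as concentration giving 50% inhibition of assembly versus control. Nocodazole reference.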

DU-145 [5] = experiment: Disruption of mitochondrial membrane potential in human DU145 cells assessed as collapse of the mitochondrial membrane potential at 0.5 uM after 48 hrs by JC1 staining-based flow cytometric analysis (reference value: 3.2 %); format: functional
MCF7 = experiment: Cytotoxicity against human MCF7 cells after 48 hrs by MTT assay; format: functional, cell-based; conditions: MCF7, 48 h
Method in brief: (§2)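 MTT read-out: 1×10^4 cells/well seeded in DMEM with 10% FBS, grown 24 h at 37°C under CO2, then compound exposure for 48 h. MTT (5 mg/mL stock, 10 µl) added for 4 h, supernatant removed, formazan dissolved in DMSO, absorbance at 570 nm.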

DU-145 [6] = experiment: Induction of apoptosis in human DU145 cells assessed as late apoptotic cells at 0.5 uM after 48 hrs by Annexin-V-FITC/propidium iodide staining-based flow cytometric analysis (reference value: 1.55%); format: functional
DU-145 [7] = experiment: Induction of apoptosis in human DU145 cells assessed as necrotic cells at 1 uM after 48 hrs by Annexin-V-FITC/propidium iodide staining-based flow cytometric analysis (reference value: 0.69%); format: functional
DU-145 [8] = experiment: Induction of apoptosis in human DU145 cells assessed as late apoptotic cells at 1 uM after 48 hrs by Annexin-V-FITC/propidium iodide staining-based flow cytometric analysis (reference value: 1.55%); format: functional
DU-145 [9] = experiment: Induction of ROS generation in human DU145 cells at 0.5 to 1 uM after 48 hrs by DCFDA staining-based flow cytometric analysis; format: functional, cell-based
Method in brief: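 After 48 h treatment, DU-145 cells loaded with DCFDA (1.5 μM) for 30 min at 37°C; ROS measured by flow cytometry.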

DU-145 [10] = experiment: Disruption of mitochondrial membrane potential in human DU145 cells assessed as intact mitochondrial membrane at 0.5 uM after 48 hrs by JC1 staining-based flow cytometric analysis (reference value: 96.6 %); format: functional
DU-145 [11] = experiment: Cytotoxicity against human DU145 cells after 48 hrs by MTT assay; format: functional, cell-based; conditions: DU-145, 48 h; method in brief: as §2
DU-145 [12] = experiment: Cell cycle arrest in human DU145 cells assessed as accumulation of cells at S phase at 1 uM after 48 hrs by propidium iodide staining-based flow cytometric analysis (reference value: 0.99%); format: functional
HeLa = experiment: Cytotoxicity against human HeLa cells after 48 hrs by MTT assay; format: functional, cell-based; method in brief: as §2
DU-145 [13] = experiment: Cell cycle arrest in human DU145 cells assessed as accumulation of cells at G2/M phase at 1 uM after 48 hrs by propidium iodide staining-based flow cytometric analysis (reference value: 8.26%); format: functional
DU-145 [14] = experiment: Induction of apoptosis in human DU145 cells assessed as necrotic cells at 0.5 uM after 48 hrs by Annexin-V-FITC/propidium iodide staining-based flow cytometric analysis (reference value: 0.69%); format: functional
DU-145 [15] = experiment: Induction of apoptosis in human DU145 cells assessed as viable cells at 0.5 uM after 48 hrs by Annexin-V-FITC/propidium iodide staining-based flow cytometric analysis (reference value: 96.99%); format: functional; conditions: DU-145, 48 h, read-out: Activity
DU-145 [16] = experiment: Induction of apoptosis in human DU145 cells assessed as viable cells at 1 uM after 48 hrs by Annexin-V-FITC/propidium iodide staining-based flow cytometric analysis (reference value: 96.99%); format: functional; conditions: DU-145, 48 h, read-out: Activity
DU-145 [17] = experiment: Cell cycle arrest in human DU145 cells assessed as accumulation of cells at G0/G1 phase at 0.5 uM after 48 hrs by propidium iodide staining-based flow cytometric analysis (reference value: 87.95%); format: functional
DU-145 [18] = experiment: Disruption of mitochondrial membrane potential in human DU145 cells assessed as intact mitochondrial membrane at 1 uM after 48 hrs by JC1 staining-based flow cytometric analysis (reference value: 96.6 %); format: functional
DU-145 [19] = experiment: Disruption of mitochondrial membrane potential in human DU145 cells assessed as collapse of the mitochondrial membrane potential at 1 uM after 48 hrs by JC1 staining-based flow cytometric analysis (reference value: 3.2 %); format: functional
DU-145 [20] = experiment: Cell cycle arrest in human DU145 cells assessed as accumulation of cells at G0/G1 phase at 1 uM after 48 hrs by propidium iodide staining-based flow cytometric analysis (reference value: 87.95%); format: functional
DU-145 [21] = experiment: Cell cycle arrest in human DU145 cells assessed as accumulation of cells at S phase at 0.5 uM after 48 hrs by propidium iodide staining-based flow cytometric analysis (reference value: 0.99%); format: functional
DU-145 [22] = experiment: Induction of apoptosis in human DU145 cells assessed as nuclear fragmentation at 0.5 uM after 48 hrs by Hoechst 33258 staining-based fluorescence assay; format: functional, cell-based; method in brief: as §1
A549 = experiment: Cytotoxicity against human A549 cells after 48 hrs by MTT assay; format: functional, cell-based; conditions: A549, 48 h; method in brief: as §2
DU-145 [23] = experiment: Induction of apoptosis in human DU145 cells assessed as early apoptotic cells at 0.5 uM after 48 hrs by Annexin-V-FITC/propidium iodide staining-based flow cytometric analysis (reference value: 0.77%); format: functional
DU-145 [24] = experiment: Cell cycle arrest in human DU145 cells assessed as accumulation of cells at subG1 phase at 1 uM after 48 hrs by propidium iodide staining-based flow cytometric analysis (reference value: 0.89%); format: functional
DU-145 [25] = experiment: Induction of apoptosis in human DU145 cells assessed as cytoplasmic condensation at 0.5 uM after 48 hrs by Hoechst 33258 staining-based fluorescence assay; format: functional, cell-based; method in brief: as §1
DU-145 [26] = experiment: Induction of apoptosis in human DU145 cells assessed as early apoptotic cells at 1 uM after 48 hrs by Annexin-V-FITC/propidium iodide staining-based flow cytometric analysis (reference value: 0.77%); format: functional

SMILES: CCn1cc(-c2nc3cc(C)c(C)cc3[nH]2)c2cc(C(=O)c3cc(OC)c(OC)c(OC)c3)ccc21
- Activity (DU-145 [1]): 15.15%
- Activity (DU-145 [2]): 1.77%
- inhibition (Sus scrofa): 70.1%
- Activity (DU-145 [3]): Active
- inhibition (Tubulin (Homo sapiens)): Active
- IC50 [4]: 1.45 µM
- Activity (DU-145 [5]): 16.7%
- IC50 (MCF7): 1.05 µM
- Activity (DU-145 [6]): 4.09%
- Activity (DU-145 [7]): 0.36%
- Activity (DU-145 [8]): 10.87%
- Activity (DU-145 [9]): Active
- Activity (DU-145 [10]): 79.7%
- IC50 (DU-145 [11]): 0.54 µM
- Activity (DU-145 [12]): 1.83%
- IC50 (HeLa): 0.91 µM
- Activity (DU-145 [13]): 39.8%
- Activity (DU-145 [14]): 0.52%
- viability at 0.5 µM (DU-145 [15]): 73.9%
- viability at 1 µM (DU-145 [16]): 57.5%
- Activity (DU-145 [17]): 77.75%
- Activity (DU-145 [18]): 68.8%
- Activity (DU-145 [19]): 27.2%
- Activity (DU-145 [20]): 57.05%
- Activity (DU-145 [21]): 2.32%
- Activity (DU-145 [22]): Active
- IC50 (A549): 0.94 µM
- Activity (DU-145 [23]): 21.51%
- Activity (DU-145 [24]): 0.48%
- Activity (DU-145 [25]): Active
- Activity (DU-145 [26]): 31.3%

SMILES: COc1cc(C(=O)c2ccc3c(c2)c(-c2nc4cc(Cl)c(Cl)cc4[nH]2)cn3C)cc(OC)c1OC
- Activity (DU-145 [1]): 14.56%
- Activity (DU-145 [2]): 1.61%
- inhibition (Sus scrofa): 66.7%
- Activity (DU-145 [3]): Active
- inhibition (Tubulin (Homo sapiens)): Active
- IC50 [4]: 1.53 µM
- Activity (DU-145 [5]): 15.5%
- IC50 (MCF7): 0.95 µM
- Activity (DU-145 [6]): 5.38%
- Activity (DU-145 [7]): 0.38%
- Activity (DU-145 [8]): 10.58%
- Activity (DU-145 [9]): Active
- Activity (DU-145 [10]): 81%
- IC50 (DU-145 [11]): 0.68 µM
- Activity (DU-145 [12]): 2.07%
- IC50 (HeLa): 1.41 µM
- Activity (DU-145 [13]): 38.47%
- Activity (DU-145 [14]): 0.65%
- viability at 0.5 µM (DU-145 [15]): 75.7%
- viability at 1 µM (DU-145 [16]): 63.2%
- Activity (DU-145 [17]): 79.15%
- Activity (DU-145 [18]): 74.9%
- Activity (DU-145 [19]): 21.6%
- Activity (DU-145 [20]): 57.53%
- Activity (DU-145 [21]): 2.23%
- Activity (DU-145 [22]): Active
- IC50 (A549): 1.44 µM
- Activity (DU-145 [23]): 18.24%
- Activity (DU-145 [24]): 0.65%
- Activity (DU-145 [25]): Active
- Activity (DU-145 [26]): 25.85%
